Test results published in ChEMBL document CHEMBL4480395, “Pros and cons of virtual screening based on public "Big Data": In silico mining for new bromodomain inhibitors” (Eur J Med Chem, 2019).

How the values were obtained:
[1] = biological target: T1, Bromodomain-containing protein 4 (Homo sapiens, UniProt O60885); experiment: Binding affinity to N-terminal His6-tagged BRD4 bromodomain 1 (44 to 168 residues) (unknown origin) assessed as change in melting temperature at 20 uM measured after 1 hr by Sypro orange dye based differential scanning fluorimetry
In short: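 Ligand binding was read by differential scanning fluorimetry: a fluorescent dye reports protein core exposure during heat denaturation, and the value is the shift in protein denaturation temperature (ΔTm) with compound present.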

[2] = biological target: T1, Bromodomain-containing protein 4; experiment: Inhibition of BRD4 (unknown origin) measured after 2 hrs by TR-FRET assay

SMILES | ΔTm [1] | IC50 [2]
Cc1nn(CCO)c(C)c1CNC(c1ccccc1)c1nccn1C (stereo not drawn) | 1.09 °C | –
COCCc1ccccc1NC(=O)NC(c1ccccc1)c1n[nH]c(C)n1 (stereo not drawn) | 1.26 °C | –
Cc1n[nH]c(C)c1CNCc1c(C)nn(Cc2ccccc2)c1C | 1.6 °C | 33.2 µM
CCC(C)C1NC(=O)N(CC(C)c2c(C)noc2C)C1=O (stereo not drawn) | 2.12 °C | –
Cc1noc(C)c1CNC(=O)Nc1cccc(-c2ccc(Cl)c(Cl)c2)c1 | 1.56 °C | –
Cc1nnc2ccc(N(C)Cc3ccc([S+](C)[O-])cc3)nn12 (stereo not drawn) | 1.8 °C | –
Cc1noc(C)c1COc1ccccc1C(=O)NC(c1ccccc1)c1ccccc1 | 0.93 °C | –
Cc1nnc2ccc(N3CCN(C(=O)c4csc(-c5ccccc5F)n4)CC3)nn12 | 1.72 °C | –
Cc1nnc2ccc(NCc3ccc(OC4CCCC4)nc3)nn12 | 1.89 °C | –
Cc1noc(C)c1CC(=O)Nc1nc(-c2c(C)[nH]c3ccccc23)cs1 | 1.86 °C | 19.5 µM
COCCN(C)c1ccccc1CNc1ccc2nnc(C)n2n1 | 1.1 °C | 107 µM
CC(Sc1nc(-c2cccs2)n[nH]1)C(=O)N1CCCc2ccccc21 (stereo not drawn) | 1.78 °C | –
COc1ccc(-n2ccc(C(=O)Nc3cc(Cl)c(=O)n(C)c3)n2)cc1 | 1.08 °C | –
Cc1noc(C)c1NC(=O)N1CCCCC1c1ncc[nH]1 (stereo not drawn) | 1.76 °C | –
Cc1c(C2OCCC2NCc2cc(-c3cnn(C)c3)no2)cnn1C (stereo not drawn) | 2.02 °C | –
c1cnn(-c2ccc(CNc3ccc4nnc(C5CC5)n4n3)cc2)c1 | 0.76 °C | 63.3 µM
CC(C(=O)Nc1ccc2nnc(C3CCC3)n2c1)n1cncn1 (stereo not drawn) | 1.49 °C | –
Cc1nn(C)c(C)c1C1C(CNc2nccn3cnnc23)CC(=O)N1C (stereo not drawn) | 1.9 °C | 23.9 µM
Cc1nnc2ccc(NCc3cn(-c4ccccc4)nc3C(C)C)nn12 | 2.66 °C | 11.7 µM
Cc1nnc2ccc(NCc3ccnc(OC4CCCC4)c3)nn12 | 1.69 °C | –
Cc1nnc2ccc(NC3CCCc4cc(OC(F)F)ccc43)nn12 (stereo not drawn) | 1.7 °C | –
CCn1c(SC(C(=O)NCc2cccnc2)C(C)C)nnc1-c1cccs1 (stereo not drawn) | 1.6 °C | 8.81 µM
Cc1cc(C(=O)N(C)C(c2ccccc2)c2ccccn2)c2c(C)nn(C(C)(C)C)c2n1 (stereo not drawn) | 1.49 °C | –
COCCCOc1cc(C)ccc1CNc1ccc2nnc(C)n2n1 | 1.56 °C | –
Cc1cc(-c2cc(C(=O)NC3CCC(CO)CC3)c3c(C)noc3n2)c(C)o1 (stereo not drawn) | 2.82 °C | 24.9 µM
Cc1nnc2c(NCc3cnn(-c4ccc(Cl)cc4)c3)nccn12 | 1.86 °C | –
Cc1nn(C2CCS(=O)(=O)C2)c(C)c1CN(C)C(=O)CC(c1ccccc1)c1ccccc1 (stereo not drawn) | 1.82 °C | 160 µM
O=C(CCc1ncc(-c2ccc(Cl)cc2Cl)o1)NCCc1nnc2ccccn12 | 1.21 °C | –
Cc1noc(C)c1CSCC(=O)c1c(C)[nH]c2ccccc12 | 1.36 °C | –
